Data from ChEMBL document CHEMBL1158372, “Design, synthesis, and biological evaluation of novel triazole derivatives as inhibitors of cytochrome P450 14alpha-demethylase” (2009).
≈ marks a conversion by molar mass, not a printed value.

Legend:
Assay type in all cases: functional
Candida albicans = assay: Antifungal activity against Candida albicans ATCC 76615 after 24 hrs by micro-broth dilution method; settings: ATCC 76615, 24 h
How it was run: (§1)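 NCCLS (M27-A2) broth microdilution in 96-well format. Compounds in DMSO, serially diluted in growth medium, inoculated, incubated at 35 °C, and read at 24 h (C. albicans ATCC76615) or 72 h (Cry. neoformans ATCC32609). MIC80 is the first well with about 80% less growth than the drug-free well. Three independent runs per agent; the mean of replicates is reported.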

Cryptococcus neoformans = assay: Antifungal activity against Cryptococcus neoformans ATCC 32609 after 72 hrs by micro-broth dilution method; settings: ATCC 32609, 72 h; how it was run: as §1
Candida parapsilosis = assay: Antifungal activity against Candida parapsilosis by micro-broth dilution method; settings: Lodderomyces parapsilosis
How it was run: (§2)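 Broth microdilution in 96-well plates following the NCCLS method. DMSO solutions of test agents were serially diluted in growth medium, inoculated, and incubated at 35 °C. MIC80 is the first well showing roughly 80% growth reduction versus the drug-free control. C. albicans ATCC76615 and Cry. neoformans ATCC32609 served as quality-control strains. Each test was done three times; the mean of replicates is reported.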

Candida tropicalis = assay: Antifungal activity against Candida tropicalis by micro-broth dilution method; how it was run: as §2
Trichophyton rubrum = assay: Antifungal activity against Trichophyton rubrum by micro-broth dilution method; how it was run: as §2
Pichia kudriavzevii = assay: Antifungal activity against Candida krusei by micro-broth dilution method; how it was run: as §2
Nannizzia gypsea = assay: Antifungal activity against Microsporum gypseum by micro-broth dilution method; how it was run: as §2
Aspergillus fumigatus = assay: Antifungal activity against Aspergillus fumigatus by micro-broth dilution method; how it was run: as §2

C=CCN(Cc1ccc(C(=O)Oc2cccc([N+](=O)[O-])c2)cc1)CC(O)(Cn1cncn1)c1ccc(F)cc1F (stereo not drawn)
MIC80 (Candida albicans): 0.25 µg/mL (≈ 0.455 µM)
MIC80 (Cryptococcus neoformans): 1 µg/mL (≈ 1.82 µM)
MIC80 (Candida parapsilosis): 0.25 µg/mL (≈ 0.455 µM)
MIC80 (Candida tropicalis): 0.0625 µg/mL (≈ 0.114 µM)
MIC80 (Trichophyton rubrum): 4 µg/mL (≈ 7.28 µM)
MIC80 (Pichia kudriavzevii): 4 µg/mL (≈ 7.28 µM)
MIC80 (Nannizzia gypsea): 1 µg/mL (≈ 1.82 µM)
MIC80 (Aspergillus fumigatus): > 64 µg/mL

C=CCN(Cc1ccc(C(=O)OC(C)C)cc1)CC(O)(Cn1cncn1)c1ccc(F)cc1F (stereo not drawn)
MIC80 (Candida albicans): 0.25 µg/mL (≈ 0.531 µM)
MIC80 (Cryptococcus neoformans): 1 µg/mL (≈ 2.13 µM)
MIC80 (Candida parapsilosis): 1 µg/mL (≈ 2.13 µM)
MIC80 (Candida tropicalis): 1 µg/mL (≈ 2.13 µM)
MIC80 (Trichophyton rubrum): 1 µg/mL (≈ 2.13 µM)
MIC80 (Pichia kudriavzevii): 0.25 µg/mL (≈ 0.531 µM)
MIC80 (Nannizzia gypsea): 0.0156 µg/mL (≈ 0.0332 µM)
MIC80 (Aspergillus fumigatus): > 64 µg/mL

C=CCN(Cc1ccc(C)cc1)CC(O)(Cn1cncn1)c1ccc(F)cc1F (stereo not drawn)
MIC80 (Candida albicans): 0.0156 µg/mL (≈ 0.0392 µM)
MIC80 (Cryptococcus neoformans): 0.0625 µg/mL (≈ 0.157 µM)
MIC80 (Candida parapsilosis): 0.25 µg/mL (≈ 0.627 µM)
MIC80 (Candida tropicalis): 0.25 µg/mL (≈ 0.627 µM)
MIC80 (Trichophyton rubrum): 1 µg/mL (≈ 2.51 µM)
MIC80 (Pichia kudriavzevii): 0.0625 µg/mL (≈ 0.157 µM)
MIC80 (Nannizzia gypsea): 0.0156 µg/mL (≈ 0.0392 µM)
MIC80 (Aspergillus fumigatus): > 64 µg/mL

C=CCN(Cc1ccc([N+](=O)[O-])cc1)CC(O)(Cn1cncn1)c1ccc(F)cc1F (stereo not drawn)
MIC80 (Candida albicans): 0.0156 µg/mL (≈ 0.0363 µM)
MIC80 (Cryptococcus neoformans): 0.25 µg/mL (≈ 0.582 µM)
MIC80 (Candida parapsilosis): 0.0625 µg/mL (≈ 0.146 µM)
MIC80 (Candida tropicalis): 0.25 µg/mL (≈ 0.582 µM)
MIC80 (Trichophyton rubrum): 0.25 µg/mL (≈ 0.582 µM)
MIC80 (Pichia kudriavzevii): 0.0625 µg/mL (≈ 0.146 µM)
MIC80 (Nannizzia gypsea): 0.0156 µg/mL (≈ 0.0363 µM)
MIC80 (Aspergillus fumigatus): > 64 µg/mL

C=CCN(Cc1ccc(C(=O)Oc2ccc(Cl)cc2)cc1)CC(O)(Cn1cncn1)c1ccc(F)cc1F (stereo not drawn)
MIC80 (Candida albicans): 1 µg/mL (≈ 1.86 µM)
MIC80 (Cryptococcus neoformans): 16 µg/mL (≈ 29.7 µM)
MIC80 (Candida parapsilosis): 1 µg/mL (≈ 1.86 µM)
MIC80 (Candida tropicalis): 4 µg/mL (≈ 7.42 µM)
MIC80 (Trichophyton rubrum): 4 µg/mL (≈ 7.42 µM)
MIC80 (Pichia kudriavzevii): 4 µg/mL (≈ 7.42 µM)
MIC80 (Nannizzia gypsea): 0.25 µg/mL (≈ 0.464 µM)
MIC80 (Aspergillus fumigatus): > 64 µg/mL

C=CCN(Cc1ccc(C(=O)Oc2ccccc2C(=O)OC)cc1)CC(O)(Cn1cncn1)c1ccc(F)cc1F (stereo not drawn)
MIC80 (Candida albicans): 0.0625 µg/mL (≈ 0.111 µM)
MIC80 (Cryptococcus neoformans): > 64 µg/mL
MIC80 (Candida parapsilosis): 4 µg/mL (≈ 7.11 µM)
MIC80 (Candida tropicalis): 16 µg/mL (≈ 28.4 µM)
MIC80 (Trichophyton rubrum): 64 µg/mL (≈ 114 µM)
MIC80 (Pichia kudriavzevii): 16 µg/mL (≈ 28.4 µM)
MIC80 (Nannizzia gypsea): 4 µg/mL (≈ 7.11 µM)
MIC80 (Aspergillus fumigatus): > 64 µg/mL

C=CCN(Cc1ccc(Cl)cc1)CC(O)(Cn1cncn1)c1ccc(F)cc1F (stereo not drawn)
MIC80 (Candida albicans): 0.25 µg/mL (≈ 0.597 µM)
MIC80 (Cryptococcus neoformans): 0.25 µg/mL (≈ 0.597 µM)
MIC80 (Candida parapsilosis): 0.25 µg/mL (≈ 0.597 µM)
MIC80 (Candida tropicalis): 0.25 µg/mL (≈ 0.597 µM)
MIC80 (Trichophyton rubrum): 0.25 µg/mL (≈ 0.597 µM)
MIC80 (Pichia kudriavzevii): 0.0625 µg/mL (≈ 0.149 µM)
MIC80 (Nannizzia gypsea): 0.0625 µg/mL (≈ 0.149 µM)
MIC80 (Aspergillus fumigatus): 16 µg/mL (≈ 38.2 µM)

C=CCN(Cc1ccc(Cl)cc1Cl)CC(O)(Cn1cncn1)c1ccc(F)cc1F (stereo not drawn)
MIC80 (Candida albicans): 1 µg/mL (≈ 2.21 µM)
MIC80 (Cryptococcus neoformans): 1 µg/mL (≈ 2.21 µM)
MIC80 (Candida parapsilosis): 0.25 µg/mL (≈ 0.551 µM)
MIC80 (Candida tropicalis): 0.25 µg/mL (≈ 0.551 µM)
MIC80 (Trichophyton rubrum): 1 µg/mL (≈ 2.21 µM)
MIC80 (Pichia kudriavzevii): 0.25 µg/mL (≈ 0.551 µM)
MIC80 (Nannizzia gypsea): 1 µg/mL (≈ 2.21 µM)
MIC80 (Aspergillus fumigatus): 16 µg/mL (≈ 35.3 µM)

CC(=O)N1CCN(c2ccc(OCC3COC(Cn4ccnc4)(c4ccc(Cl)cc4Cl)O3)cc2)CC1 (stereo not drawn) [KETOCONAZOLE]
MIC80 (Candida albicans): 0.0156 µg/mL (≈ 0.0294 µM)
MIC80 (Cryptococcus neoformans): 0.0625 µg/mL (≈ 0.118 µM)
MIC80 (Candida parapsilosis): 0.0625 µg/mL (≈ 0.118 µM)
MIC80 (Candida tropicalis): 0.0625 µg/mL (≈ 0.118 µM)
MIC80 (Trichophyton rubrum): 0.0625 µg/mL (≈ 0.118 µM)
MIC80 (Pichia kudriavzevii): 0.25 µg/mL (≈ 0.47 µM)
MIC80 (Nannizzia gypsea): 0.0156 µg/mL (≈ 0.0294 µM)
MIC80 (Aspergillus fumigatus): 1 µg/mL (≈ 1.88 µM)

C=CCN(Cc1ccccc1F)CC(O)(Cn1cncn1)c1ccc(F)cc1F (stereo not drawn)
MIC80 (Candida albicans): 0.0039 µg/mL (≈ 0.00969 µM)
MIC80 (Cryptococcus neoformans): 0.0625 µg/mL (≈ 0.155 µM)
MIC80 (Candida parapsilosis): 0.0156 µg/mL (≈ 0.0388 µM)
MIC80 (Candida tropicalis): 0.0625 µg/mL (≈ 0.155 µM)
MIC80 (Trichophyton rubrum): 0.25 µg/mL (≈ 0.621 µM)
MIC80 (Pichia kudriavzevii): 0.0156 µg/mL (≈ 0.0388 µM)
MIC80 (Nannizzia gypsea): 0.0039 µg/mL (≈ 0.00969 µM)
MIC80 (Aspergillus fumigatus): > 64 µg/mL

C=CCN(Cc1ccc(C(=O)OCCCC)cc1)CC(O)(Cn1cncn1)c1ccc(F)cc1F (stereo not drawn)
MIC80 (Candida albicans): 0.25 µg/mL (≈ 0.516 µM)
MIC80 (Cryptococcus neoformans): 1 µg/mL (≈ 2.06 µM)
MIC80 (Candida parapsilosis): 1 µg/mL (≈ 2.06 µM)
MIC80 (Candida tropicalis): 1 µg/mL (≈ 2.06 µM)
MIC80 (Trichophyton rubrum): 1 µg/mL (≈ 2.06 µM)
MIC80 (Pichia kudriavzevii): 1 µg/mL (≈ 2.06 µM)
MIC80 (Nannizzia gypsea): 1 µg/mL (≈ 2.06 µM)
MIC80 (Aspergillus fumigatus): > 64 µg/mL

C=CCN(Cc1ccccc1Cl)CC(O)(Cn1cncn1)c1ccc(F)cc1F (stereo not drawn)
MIC80 (Candida albicans): 0.0156 µg/mL (≈ 0.0372 µM)
MIC80 (Cryptococcus neoformans): 0.25 µg/mL (≈ 0.597 µM)
MIC80 (Candida parapsilosis): 0.0625 µg/mL (≈ 0.149 µM)
MIC80 (Candida tropicalis): 0.25 µg/mL (≈ 0.597 µM)
MIC80 (Trichophyton rubrum): 1 µg/mL (≈ 2.39 µM)
MIC80 (Pichia kudriavzevii): 0.0625 µg/mL (≈ 0.149 µM)
MIC80 (Nannizzia gypsea): 0.0625 µg/mL (≈ 0.149 µM)
MIC80 (Aspergillus fumigatus): > 64 µg/mL

CN(C/C=C/C#CC(C)(C)C)Cc1cccc2ccccc12 [TERBINAFINE]
MIC80 (Candida albicans): 4 µg/mL (≈ 13.7 µM)
MIC80 (Cryptococcus neoformans): 1 µg/mL (≈ 3.43 µM)
MIC80 (Candida parapsilosis): 0.25 µg/mL (≈ 0.858 µM)
MIC80 (Candida tropicalis): 0.0625 µg/mL (≈ 0.214 µM)
MIC80 (Trichophyton rubrum): 0.0625 µg/mL (≈ 0.214 µM)
MIC80 (Pichia kudriavzevii): 16 µg/mL (≈ 54.9 µM)
MIC80 (Nannizzia gypsea): 4 µg/mL (≈ 13.7 µM)
MIC80 (Aspergillus fumigatus): 0.0625 µg/mL (≈ 0.214 µM)

OC(Cn1cncn1)(Cn1cncn1)c1ccc(F)cc1F [FLUCONAZOLE]
MIC80 (Candida albicans): 0.5 µg/mL (≈ 1.63 µM)
MIC80 (Cryptococcus neoformans): 1 µg/mL (≈ 3.27 µM)
MIC80 (Candida parapsilosis): 1 µg/mL (≈ 3.27 µM)
MIC80 (Candida tropicalis): 1 µg/mL (≈ 3.27 µM)
MIC80 (Trichophyton rubrum): 4 µg/mL (≈ 13.1 µM)
MIC80 (Pichia kudriavzevii): 4 µg/mL (≈ 13.1 µM)
MIC80 (Nannizzia gypsea): 0.25 µg/mL (≈ 0.816 µM)
MIC80 (Aspergillus fumigatus): > 64 µg/mL

CCC(C)n1ncn(-c2ccc(N3CCN(c4ccc(OCC5COC(Cn6cncn6)(c6ccc(Cl)cc6Cl)O5)cc4)CC3)cc2)c1=O (stereo not drawn) [ITRACONAZOLE]
MIC80 (Candida albicans): 0.0625 µg/mL (≈ 0.0886 µM)
MIC80 (Cryptococcus neoformans): 0.125 µg/mL (≈ 0.177 µM)
MIC80 (Candida parapsilosis): 0.125 µg/mL (≈ 0.177 µM)
MIC80 (Candida tropicalis): 0.125 µg/mL (≈ 0.177 µM)
MIC80 (Trichophyton rubrum): 0.125 µg/mL (≈ 0.177 µM)
MIC80 (Pichia kudriavzevii): 0.5 µg/mL (≈ 0.709 µM)
MIC80 (Nannizzia gypsea): 0.0625 µg/mL (≈ 0.0886 µM)
MIC80 (Aspergillus fumigatus): 0.5 µg/mL (≈ 0.709 µM)

C=CCN(Cc1ccc(C(=O)OCC)cc1)CC(O)(Cn1cncn1)c1ccc(F)cc1F (stereo not drawn)
MIC80 (Candida albicans): 0.0039 µg/mL (≈ 0.00854 µM)
MIC80 (Cryptococcus neoformans): 1 µg/mL (≈ 2.19 µM)
MIC80 (Candida parapsilosis): 1 µg/mL (≈ 2.19 µM)
MIC80 (Candida tropicalis): 0.25 µg/mL (≈ 0.548 µM)
MIC80 (Trichophyton rubrum): 0.25 µg/mL (≈ 0.548 µM)
MIC80 (Pichia kudriavzevii): 0.0625 µg/mL (≈ 0.137 µM)
MIC80 (Nannizzia gypsea): 0.25 µg/mL (≈ 0.548 µM)
MIC80 (Aspergillus fumigatus): > 64 µg/mL
